The values below come from ChEMBL document CHEMBL2040767, “Development of Polar Adenosine A2A Receptor Agonists for Inflammatory Bowel Disease: Synergism with A2B Antagonists” (ACS Med Chem Lett, 2011).

In assay [1] the target is T1, Adenosine receptor A2a (Rattus norvegicus, UniProt P30543). Briefly: Displacement of [3H]MSX-2 from adenosine A2A receptor in rat brain striatum. The format is tissue-based. (In a radioligand displacement assay an active substance lowers the binding of a labelled ligand.)
T1 sequence (P30543 whole entry): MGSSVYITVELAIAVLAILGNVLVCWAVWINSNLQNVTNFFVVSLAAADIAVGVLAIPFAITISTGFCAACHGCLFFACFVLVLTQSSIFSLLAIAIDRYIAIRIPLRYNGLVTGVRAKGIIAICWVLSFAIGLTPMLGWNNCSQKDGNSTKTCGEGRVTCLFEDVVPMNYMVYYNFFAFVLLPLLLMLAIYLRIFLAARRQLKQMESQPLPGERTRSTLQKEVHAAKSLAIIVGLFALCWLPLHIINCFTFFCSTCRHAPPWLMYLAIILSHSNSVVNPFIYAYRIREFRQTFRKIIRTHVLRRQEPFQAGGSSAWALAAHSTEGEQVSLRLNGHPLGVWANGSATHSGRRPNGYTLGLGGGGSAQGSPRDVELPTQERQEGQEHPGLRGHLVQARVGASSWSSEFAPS
For assay [2], the target named is T2, Adenosine receptor A2a (Homo sapiens, UniProt P29274). Briefly: Displacement of [3H]CGS21680 from human recombinant adenosine A2A receptor.
T2 sequence (P29274 whole entry): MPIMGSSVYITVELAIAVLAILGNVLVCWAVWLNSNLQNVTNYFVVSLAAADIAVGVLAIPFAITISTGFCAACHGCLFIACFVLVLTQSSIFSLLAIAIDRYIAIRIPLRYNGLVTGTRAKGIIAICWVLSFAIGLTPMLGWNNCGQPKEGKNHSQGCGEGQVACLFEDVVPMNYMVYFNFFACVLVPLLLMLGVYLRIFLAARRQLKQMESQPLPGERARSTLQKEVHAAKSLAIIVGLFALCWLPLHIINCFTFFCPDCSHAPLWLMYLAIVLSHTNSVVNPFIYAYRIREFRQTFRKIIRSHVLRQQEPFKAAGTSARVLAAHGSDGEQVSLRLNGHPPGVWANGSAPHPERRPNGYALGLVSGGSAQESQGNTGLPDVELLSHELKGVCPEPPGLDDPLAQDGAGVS
The target in assay [3] is T3, Adenosine receptor A3 (Homo sapiens, UniProt P0DMS8).
T3 sequence (P0DMS8 whole entry): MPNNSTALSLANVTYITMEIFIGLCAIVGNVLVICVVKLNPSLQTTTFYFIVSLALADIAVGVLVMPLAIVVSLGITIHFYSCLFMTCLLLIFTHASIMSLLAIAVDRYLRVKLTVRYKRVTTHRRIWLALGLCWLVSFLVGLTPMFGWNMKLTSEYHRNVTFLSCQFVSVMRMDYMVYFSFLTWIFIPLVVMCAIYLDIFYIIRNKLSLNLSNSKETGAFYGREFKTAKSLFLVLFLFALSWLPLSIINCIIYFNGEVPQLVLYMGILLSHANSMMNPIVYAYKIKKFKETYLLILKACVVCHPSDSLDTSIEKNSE
Briefly: Displacement of [3H]PSB-11 from human recombinant adenosine A3 receptor expressed in CHO cells. In kind it is cell-based. Summed up: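 Competition binding at human recombinant A3 receptor with [3H]PSB-11 as radioligand; Ki reported as mean ± SEM from three experiments.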

Assay [4] deals with T4, Adenosine receptor A1 (Rattus norvegicus, UniProt P25099).
T4 sequence (P25099 whole entry): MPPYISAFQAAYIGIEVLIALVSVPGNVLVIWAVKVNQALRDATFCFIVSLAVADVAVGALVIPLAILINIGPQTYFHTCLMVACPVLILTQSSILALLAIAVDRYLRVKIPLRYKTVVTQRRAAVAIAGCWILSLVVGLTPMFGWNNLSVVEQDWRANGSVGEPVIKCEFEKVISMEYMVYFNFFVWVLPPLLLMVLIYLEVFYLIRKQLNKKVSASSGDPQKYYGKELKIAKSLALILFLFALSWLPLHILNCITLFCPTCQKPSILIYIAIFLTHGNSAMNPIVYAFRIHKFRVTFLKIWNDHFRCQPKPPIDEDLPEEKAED
Briefly: Displacement of [3H]CCPA from adenosine A1 receptor in rat brain cortex. The format is tissue-based.

Assay [5] deals with T5, Adenosine receptor A2b (Homo sapiens, UniProt P29275).
T5 sequence (P29275 whole entry): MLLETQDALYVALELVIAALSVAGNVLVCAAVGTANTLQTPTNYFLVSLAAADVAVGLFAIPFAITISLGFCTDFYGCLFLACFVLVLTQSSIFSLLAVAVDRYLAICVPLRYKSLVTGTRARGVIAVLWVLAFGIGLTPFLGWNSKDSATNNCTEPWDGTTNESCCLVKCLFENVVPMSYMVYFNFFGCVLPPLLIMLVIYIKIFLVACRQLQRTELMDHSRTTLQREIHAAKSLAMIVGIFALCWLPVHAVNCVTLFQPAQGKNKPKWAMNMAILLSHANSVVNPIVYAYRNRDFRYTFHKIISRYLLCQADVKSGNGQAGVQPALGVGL
Briefly: Displacement of [3H]PSB-603 from human recombinant adenosine A2B receptor expressed in CHO cells after 75 mins by liquid scintillation assay. The format is cell-based.

Assay [6] concerns the target T3, Adenosine receptor A3. Briefly: Displacement of [3H]NECA from human recombinant adenosine A3 receptor.
The target in assay [7] is T1, Adenosine receptor A2a. Description: Displacement of [3H]CGS21680 from adenosine A2A receptor in rat brain striatum. In kind it is tissue-based.
For assay [8], the target named is T6, Adenosine receptor A1 (Homo sapiens, UniProt P30542).
T6 sequence (P30542 whole entry): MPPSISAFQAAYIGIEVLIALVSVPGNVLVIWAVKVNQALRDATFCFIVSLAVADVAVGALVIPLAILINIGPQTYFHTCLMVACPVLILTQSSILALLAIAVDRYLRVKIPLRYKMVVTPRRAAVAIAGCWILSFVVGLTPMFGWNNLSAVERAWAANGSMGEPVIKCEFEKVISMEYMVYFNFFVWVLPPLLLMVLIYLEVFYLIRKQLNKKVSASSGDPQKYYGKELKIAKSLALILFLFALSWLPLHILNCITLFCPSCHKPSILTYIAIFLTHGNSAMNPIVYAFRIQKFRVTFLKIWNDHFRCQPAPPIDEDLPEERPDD
Briefly: Displacement of [3H]CCPA from human recombinant adenosine A1 receptor.

Assay [9] deals with T7, Adenosine receptor A2b (Rattus norvegicus) (UniProt P29276).
T7 sequence (whole entry): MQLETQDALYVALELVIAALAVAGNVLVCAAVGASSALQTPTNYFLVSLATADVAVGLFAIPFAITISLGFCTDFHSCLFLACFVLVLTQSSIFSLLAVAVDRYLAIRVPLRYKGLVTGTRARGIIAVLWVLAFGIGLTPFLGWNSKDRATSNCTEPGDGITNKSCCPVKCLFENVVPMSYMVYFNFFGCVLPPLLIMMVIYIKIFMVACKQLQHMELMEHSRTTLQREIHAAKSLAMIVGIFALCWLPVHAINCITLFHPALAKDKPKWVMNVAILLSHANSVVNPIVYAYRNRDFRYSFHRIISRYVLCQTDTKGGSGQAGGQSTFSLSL
Briefly: Antagonist activity at adenosine A2B receptor in Wistar rat ileum/jejunum segment assessed as reversal of TNBS-induced inhibition of Ach-induced contraction at 100 uM after 30 mins. Set-up: scale not given: the % may be the effect or the level left. The format is functional, tissue-based. Summed up:
(§1)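 Ex vivo rat ileum/jejunum segments; contractions evoked by acetylcholine 1 mM, expressed as % of Ach contraction without drug (100%). Acute inflammation induced by TNBS 10 mM, with the A2B antagonist (1–100 μM) preincubated alongside TNBS. Means ± SEM of seven experiments.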

The target in assay [10] is T7, Adenosine receptor A2b (Rattus norvegicus). Briefly: Antagonist activity at adenosine A2B receptor in Wistar rat ileum/jejunum segment assessed as reversal of TNBS-induced inhibition of Ach-induced contraction at 10 uM after 30 mins. In kind it is functional, tissue-based. Set-up: scale not given: the % may be the effect or the level left. The procedure, abridged:
as §1

Assay [11] has the same target. Briefly: Antagonist activity at adenosine A2B receptor in Wistar rat ileum/jejunum segment assessed as reversal of TNBS-induced inhibition of Ach-induced contraction after 30 mins. The format is functional, tissue-based. Summed up:
as §1

The target in assay [12] is T2, Adenosine receptor A2a. Description: Agonist activity at human adenosine A2A receptor expressed in CHO-K1 cells by cAMP accumulation assay. The format is functional, cell-based. In general terms: cAMP levels reflect the balance of adenylyl cyclase and phosphodiesterase activity.

Take `Nc1nc(SCC(=O)O)nc2c1ncn2[C@@H]1O[C@H](CO)[C@@H](O)[C@H]1O`: the Ki in assay [1] was > 10000 nM; in [2], > 10000 nM; in assay [3], > 10000 nM; in assay [4], 1930 nM.
Take `Nc1nc(SCCc2ccc(C(=O)O)cc2)nc2c1ncn2[C@@H]1O[C@H](CO)[C@@H](O)[C@H]1O`: the Ki in [5] was > 10000 nM; in [6], > 1000 nM; in [7], 152 nM; in assay [2], ≥ 10000 nM; in [3], > 10000 nM; in assay [8], 404 nM. The Ki in assay [4] is 1010 nM.
As for `Nc1nc(S(=O)(=O)CCc2ccc(S(=O)(=O)O)cc2)nc2c1ncn2[C@@H]1O[C@H](CO)[C@@H](O)[C@H]1O`, the Ki in assay [7] is > 10000 nM; in [2] it was > 10000 nM; in assay [3], > 10000 nM; in [8] it was 545 nM; in [4], 1800 nM.
Consider `CCCn1c(=O)[nH]c2nc(-c3ccc(S(=O)(=O)N4CCN(Cc5ccccc5)CC4)cc3)[nH]c2c1=O`, for which the Activity in [9] was 86.1%; in [10] it was 53.3%; in [11], “Dose-dependent effect”.
Turning to `Nc1nc(SCCc2ccc(S(=O)(=O)O)cc2)nc2c1ncn2[C@@H]1O[C@H](CO)[C@@H](O)[C@H]1O`, the Ki is > 10000 nM in assay [5]; > 1000 nM in assay [6]; 44.4 nM in assay [7]; 360 nM in [2]; > 10000 nM in assay [3]; 541 nM in assay [8]. Also, the inhibitory constant (Ki) in [4] is ≥ 10000 nM. In addition, the midpoint of the response in [12], the EC50, lay at 117 nM.

The term Ki denotes a dissociation constant, usually derived from enzyme kinetics or from competition with a known ligand. For orientation: EC50 means the concentration that produces a half-maximal response.
